This is an account of results in ChEMBL document CHEMBL1135464, “3-Aryl-2-quinolone derivatives: synthesis and characterization of in vitro and in vivo antitumor effects with emphasis on a new therapeutical target connected with cell migration” (J Med Chem, 2002).

Bounds are passed on as bounds.

The term IC50 denotes the concentration that gives 50% inhibition. Higher therefore signals weaker potency. One may read the MTD as the highest dose tested that stayed within the study's limit of toxicity. Low values mean a narrow tolerated range, high ones a wide tolerated range.

The subject of data set [1] is A-427. Description: Cytotoxicity against A-427 nonsmall lung cell line using MTT colorimetric assay. The following applies: Homo sapiens. It is filed as functional, cell-based. The essentials:
(§1)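 Human tumour lines from ATCC were grown at 37 °C in sealed dishes in MEM with 5% FCS. Cells were seeded at 40000 cells/mL in 96-well plates and left 24 h to plate. Each drug was then tested at six concentrations from 10^-5 to 10^-9 M. Growth was read by colorimetric MTT assay.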

Data set [2] has as its system A 172. The data set can be described thus: Cytotoxicity against A-172 glioblastomas using MTT colorimetric assay. To be noted: Homo sapiens. It is filed as functional, cell-based. The procedure, abridged: as §1
Data set [3] deals with MCF7. Description: Cytotoxicity against Breast cancer cell line MCF-7 using MTT colorimetric assay. The format is functional, cell-based. To be noted: Homo sapiens. The procedure, abridged: as §1
For orientation: Tetrazolium assays rely on reduction of a dye to a coloured formazan, in cell work by metabolically active cells.

Data set [4] deals with A549. Description: Cytotoxicity against A549 nonsmall lung cell line using MTT colorimetric assay. It is filed as functional, cell-based. The following applies: Homo sapiens. The procedure, abridged:
as §1

Data set [5] can be described thus: Evaluated in vivo for maximum tolerated dose and found to be nontoxic. The format is ADME, organism-based.
The subject of data set [6] is U373 MG. Description: Cytotoxicity against U-373 MG glioblastomas using MTT colorimetric assay. The following applies: Homo sapiens. It is filed as functional, cell-based, U-373MG ATCC. The essentials:
as §1

The test system of data set [7] is PC-3. Description: Cytotoxicity against prostate cell line PC-3 using MTT colorimetric assay. The format is functional, cell-based. The following applies: Homo sapiens. The essentials:
as §1

The test system of data set [8] is LoVo. The data set can be described thus: Cytotoxicity measured on LoVo colon cell line using MTT colorimetric assay. The format is functional, cell-based. To be noted: Homo sapiens. The essentials:
as §1

In data set [9] the test system is J82. Description: Cytotoxicity against J82 bladder cell lines using MTT colorimetric assay. The format is functional, cell-based. To be noted: Homo sapiens. The essentials: as §1
The test system of data set [10] is T47D. Description: Cytotoxicity against Breast cancer cell line T-47D using MTT colorimetric assay. It is filed as functional, cell-based. To be noted: Homo sapiens. The essentials:
as §1

The test system of data set [11] is U-87 MG. Description: Cytotoxicity against U-87 MG glioblastomas using MTT colorimetric assay. The format is functional, cell-based, U-87MG ATCC. To be noted: Homo sapiens. The essentials: as §1
Data set [12] deals with HCT-15. Description: Cytotoxicity against HCT-15 colon cell line using MTT colorimetric assay. The format is functional, cell-based. To be noted: Homo sapiens. The procedure, abridged:
as §1

Data set [13] concerns T-24. Description: Cytotoxicity against T24 bladder cell lines using MTT colorimetric assay. The format is functional, cell-based. To be noted: Homo sapiens. The essentials: as §1
Data set [14] relates to HCT-15. Description: Cytotoxicity against HCT-15 colon cell line using MTT colorimetric assay at 1x 10 E-5. The format is functional, cell-based. To be noted: Homo sapiens. The procedure, abridged: as §1
The subject of data set [15] is U-87 MG. The data set can be described thus: Cytotoxicity against U-87 MG glioblastomas using MTT colorimetric assay; NE is no effect at 1x 10 E-5. It is filed as functional, cell-based, Homo sapiens. The following applies: u-87mg atcc. The essentials:
as §1

Data set [16] has as its system A 172. The data set can be described thus: Cytotoxicity against A-172 glioblastomas using MTT colorimetric assay; NE is no effect at 1x 10 E-5. It is filed as functional, cell-based, Homo sapiens. The procedure, abridged:
as §1

In data set [17] the test system is MCF7. The data set can be described thus: Cytotoxicity against Breast cancer cell line MCF-7 using MTT colorimetric assay; NE is no effect at 1x 10 E-5. It is filed as functional, cell-based, Homo sapiens. The procedure, abridged: as §1
For data set [18], the system named is U373 MG. Description: Cytotoxicity against U-373 MG glioblastomas using MTT colorimetric assay; NE is no effect at 1x 10 E-5. The format is functional, cell-based, Homo sapiens. To be noted: u-373mg atcc. The essentials:
as §1

The subject of data set [19] is HCT-15. Description: Cytotoxicity against HCT-15 colon cell line using MTT colorimetric assay; NE is no effect at 1x 10 E-5. The format is functional, cell-based, Homo sapiens. The essentials: as §1
For data set [20], the system named is T-24. Description: Cytotoxicity against T24 bladder cell lines using MTT colorimetric assay; NE is no effect at 1x 10 E-5. The format is functional, cell-based, Homo sapiens. The procedure, abridged:
as §1

For data set [21], the system named is T47D. Description: Cytotoxicity against Breast cancer cell line T-47D using MTT colorimetric assay; NE is no effect at 1x 10 E-5. The format is functional, cell-based, Homo sapiens. The procedure, abridged: as §1
The subject of data set [22] is LoVo. Description: Cytotoxicity against LoVo colon cell line using MTT colorimetric assay; NE is no effect at 1x 10 E-5. The format is functional, cell-based, Homo sapiens. The procedure, abridged: as §1
Data set [23] relates to A-427. Description: Cytotoxicity against A-427 nonsmall lung cell line using MTT colorimetric assay; NE is no effect at 1x 10 E-5. It is filed as functional, cell-based, Homo sapiens. The essentials: as §1
Data set [24] relates to J82. The data set can be described thus: Cytotoxicity against J82 bladder cell lines using MTT colorimetric assay; NE is no effect at 1x 10 E-5. The format is functional, cell-based, Homo sapiens. The procedure, abridged:
as §1

For data set [25], the system named is A549. The data set can be described thus: Cytotoxicity against A549 nonsmall lung cell line using MTT colorimetric assay; NE is no effect at 1x 10 E-5. It is filed as functional, cell-based, Homo sapiens. The procedure, abridged:
as §1

For data set [26], the system named is PC-3. Description: Cytotoxicity against prostate cell line PC-3 using MTT colorimetric assay; NE is no effect at 1x 10 E-5. It is filed as functional, cell-based, Homo sapiens. The essentials: as §1

As to `COc1ccc(-c2cc3c(OC)cc(OC)cc3n(CC#N)c2=O)cc1`, the IC50 in the data set with A-427 [1], in the data set with A 172 [2], in the data set with MCF7 [3], in the data set on A549 [4], with U373 MG [6] and in the data set with PC-3 [7] was over 10 µM in each case. For the same compound, the IC50 in the data set with LoVo [8], in the data set on J82 [9], in the data set with T47D [10], in the data set on U-87 MG [11], in the data set with HCT-15 [12] and with T-24 [13] was over 10 µM throughout. Also, the MTD in data set [5] came to 160 mg/kg.

As for `CCN(CC)C(=O)CCn1c(=O)c(-c2ccc(OC)cc2)cc2c(OC)cc(OC)cc21`, the IC50 with A-427 [1], with A 172 [2], with MCF7 [3], in the data set with A549 [4], with U373 MG [6] and in the data set on PC-3 [7] was over 10 µM each time. Further, the IC50 in the data set on LoVo [8], in the data set with J82 [9], in the data set with T47D [10], in the data set with U-87 MG [11], in the data set on HCT-15 [12] and with T-24 [13] was over 10 µM each time. In data set [5], this compound came in with an MTD of 160 mg/kg.

For `COc1ccc(-c2cc3c(OC)cc(OC)cc3n(C)/c2=N\Nc2ccccn2)cc1`, the IC50 in the data set on A-427 [1], in the data set on A 172 [2], in the data set on MCF7 [3], in the data set on A549 [4], in the data set on U373 MG [6] and in the data set on PC-3 [7] was over 10 µM each time. The IC50 in the data set with LoVo [8], in the data set on J82 [9], with T47D [10], with U-87 MG [11], with HCT-15 [12] and with T-24 [13] was over 10 µM each time. In data set [5], the MTD amounted to 160 mg/kg.

On to `Oc1ccc(-c2cc3c(O)cc(O)cc3nc2O)cc1`, for which the IC50 in the data set with A-427 [1], in the data set with A 172 [2], in the data set on MCF7 [3], in the data set with A549 [4], with U373 MG [6] and with PC-3 [7] was over 10 µM throughout. Further, the IC50 in the data set with LoVo [8], with J82 [9], with T47D [10], in the data set on U-87 MG [11], with HCT-15 [12] and in the data set with T-24 [13] was over 10 µM throughout. In addition, the MTD in data set [5] was 160 mg/kg.

Regarding `Cn1c(=O)c(-c2ccc(O)cc2)cc2c(O)cc(O)cc21`, the IC50 with A-427 [1], in the data set with A 172 [2], in the data set on MCF7 [3], with A549 [4], in the data set with U373 MG [6] and with PC-3 [7] was over 10 µM in each case. For the same compound, the IC50 in the data set on LoVo [8], with J82 [9], with T47D [10], in the data set with U-87 MG [11], in the data set with HCT-15 [12] and with T-24 [13] was over 10 µM each time. In addition, the MTD in data set [5] came out at 160 mg/kg.

As to `COC(=O)CCn1c(=O)c(-c2ccc(OC)cc2)cc2c(OC)cc(OC)cc21`, the half-maximal inhibitory concentration (IC50) with A-427 [1], in the data set with HCT-15 [14], in the data set on A 172 [2], in the data set on MCF7 [3], in the data set with A549 [4] and with U373 MG [6] was over 10 µM in each case. Further, the IC50 in the data set on PC-3 [7], in the data set on LoVo [8], in the data set on J82 [9], in the data set on T47D [10], with U-87 MG [11] and in the data set with T-24 [13] was over 10 µM each time. For the same compound, in data set [5], the MTD turned out to be 160 mg/kg.

As to `COc1ccc(-c2cc3c(OC)cc(OC)cc3n(CCCN(C)C)c2=O)cc1`, the half-inhibitory concentration (IC50) entry with U-87 MG [15], with A 172 [16], in the data set with MCF7 [17], with U373 MG [18], with HCT-15 [19] and in the data set with T-24 [20] was “No effect” each time. The IC50 entry in the data set with T47D [21], in the data set with LoVo [22], with A-427 [23], with J82 [24], in the data set on A549 [25] and in the data set on PC-3 [26] was “No effect” in each case. This compound returned an MTD in [5] of 160 mg/kg.
